High-throughput results: PubChem BioAssay, several laboratories
NR2E3 ag-1 – activates human photoreceptor nuclear receptor NR2E3. GST-NR2E3/biotin-RetCOR TR-FRET, 1536-well. 0.12% of 320,000 active. AID 2300. Q9Y5X4. inhibition of corepressor binding, % at 4.78 µM;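 active = percent inhibition above the cutoff of mean plus 3 SD of all tested compounds, set per screening campaign, cut at about 20% in these data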
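Test system – NR2E3–RetCOR corepressor complex · Quantity – NR2E3 fusion 1.35 nM · Buffer or medium – Tris pH 7.5 · Incubation – Compound–protein incubation for 5 h at 4 °C · Technique – TR-FRET, Eu(K)-anti-GST donor, streptavidin-D2 acceptor, ex 340, em 617/671 nm · Evaluation – percent inhibition of 671/617 nm emission ratio versus biotin and DMSO controls · Plate – 1536-well format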
VLA-4 inh – inhibition in a human VLA-4 binding assay | inhibition, % (about 7 µM as worked out from the volumes in the protocol) | AID 2557 | VLA-4 expressing cells, ligand binding flow cytometry | P13612 | 0.2% of 330,000 active; in the data active = inhibition above about 50%
Target sequence (P13612 whole entry, looked up): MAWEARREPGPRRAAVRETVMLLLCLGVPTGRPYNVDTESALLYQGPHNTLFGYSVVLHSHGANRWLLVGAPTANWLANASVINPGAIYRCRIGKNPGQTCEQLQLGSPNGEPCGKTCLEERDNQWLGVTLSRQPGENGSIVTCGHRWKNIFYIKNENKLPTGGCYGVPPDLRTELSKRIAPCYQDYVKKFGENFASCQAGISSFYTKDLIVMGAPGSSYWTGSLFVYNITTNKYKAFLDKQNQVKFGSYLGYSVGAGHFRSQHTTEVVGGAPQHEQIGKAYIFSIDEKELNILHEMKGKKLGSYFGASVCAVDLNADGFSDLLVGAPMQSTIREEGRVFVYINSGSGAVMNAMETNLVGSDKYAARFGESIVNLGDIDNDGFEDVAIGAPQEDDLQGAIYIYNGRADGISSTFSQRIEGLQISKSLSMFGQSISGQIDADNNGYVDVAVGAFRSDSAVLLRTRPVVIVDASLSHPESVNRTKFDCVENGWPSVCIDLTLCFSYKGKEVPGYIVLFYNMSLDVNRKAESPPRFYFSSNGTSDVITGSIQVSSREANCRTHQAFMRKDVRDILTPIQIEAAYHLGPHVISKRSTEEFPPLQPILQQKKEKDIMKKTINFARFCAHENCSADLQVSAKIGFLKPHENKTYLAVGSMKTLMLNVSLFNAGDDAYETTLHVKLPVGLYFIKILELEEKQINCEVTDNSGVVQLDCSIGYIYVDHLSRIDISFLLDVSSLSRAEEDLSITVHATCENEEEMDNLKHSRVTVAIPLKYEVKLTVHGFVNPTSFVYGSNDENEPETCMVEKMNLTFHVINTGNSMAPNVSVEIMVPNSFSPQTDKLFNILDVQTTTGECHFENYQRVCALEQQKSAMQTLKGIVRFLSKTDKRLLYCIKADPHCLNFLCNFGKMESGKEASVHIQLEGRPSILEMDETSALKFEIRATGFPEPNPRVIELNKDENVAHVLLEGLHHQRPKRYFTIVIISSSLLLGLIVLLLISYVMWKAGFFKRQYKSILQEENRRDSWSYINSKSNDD
PG9 Ab binder – small molecules binding HIV-1 gp120 antibody PG9. TR-FRET gp120-PG9 antibody binding. inhibition, % at 6.7 µM. 0.43% of 360,000 active. AID 624416; in the data active = inhibition above about 8.5%
NR2E3 ag-2 – agonists of human NR2E3 nuclear receptor | CHO-S Gal4-NCOR/VP16-NR2E3 two-hybrid, luciferase | inhibition of corepressor binding, % at 3.98 µM | 0.35% of 360,000 active | AID 602229;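 active = inhibition above the mean of all tested compounds plus 3 SD, cut at about 70% in these data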;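 note: higher means lower luciferase signal from less NR2E3 corepressor binding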
Rev-erbA mod – modulators of human Rev-erb alpha DNA binding | P20393 | Rev-erbα–FITC-DNA binding, fluorescence polarization, 90 min | activity, % at 10 µM | 0.79% of 370,000 active;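 active = activity above about 14%, limit read from the data; passing the limit was not always enough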
NR1D1 mod conf – Rev-erb alpha (human) modulation, hit confirmation; AID 1259319; shares compounds with Rev-erbA mod; 61% of 3,000 active; activation, % at 25 µM; Rev-erb alpha FITC-DNA binding, fluorescence polarization, 90 min;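 active = activation at or above a set limit, or at least 3 SD above the negative control mean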
RORg counter – RORgamma DNA-binding activity, dose-response counter-screen | 8% of 910 active | IC50, µM | shares compounds with Rev-erbA mod | AID 1259320 | purified RORgamma protein-FITC-DNA binding, fluorescence polarization;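 active = Compounds whose fitted half-maximal concentration for disrupting protein-DNA binding is below 10 micromolar; the record names Rev-erb in its text, so the target is in doubt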
Numbers stand for hits; – = inactive; · = no result shown. An excerpt weighted towards active compounds, which were near 1.6% of everything screened.

SMILES | NR2E3 ag-1 | VLA-4 inh | PG9 Ab binder | NR2E3 ag-2 | Rev-erbA mod | NR1D1 mod conf | others
CCCn1c(N)c(C(=O)CN2CCN(S(=O)(=O)c3cccc(Cl)c3)CC2)c(=O)[nH]c1=O | · | – | – | – | – | ·
COc1ncccc1-c1nnn(-c2ccc(C)cc2)n1 | – | – | – | – | – | ·
CCC(CC)COC(=O)C1=C(C)NC(=O)NC1c1ccc(OC)cc1 (stereo not drawn) | – | – | – | – | 20.7 | 20.2
N#Cc1nnn2c1nc(N)c1c(F)cccc12 | – | – | – | – | – | ·
C[C@@H]1O[C@@H](OCCC(=O)O)[C@H](O)C[C@H]1O | · | – | – | – | – | ·
Cc1nc(N2CCN(C)CC2)c2c(C)c(C(=O)Nc3ccc(C)c(F)c3)sc2n1 | – | – | – | – | – | ·
CCCCN(Cc1ccccc1)S(=O)(=O)c1ccc2c(c1)n(C)c(=O)c(=O)n2C | – | – | – | – | 45 | –
COC(=O)[C@]12C[C@H](CC(=O)NCc3cccc(C(F)(F)F)c3)C(=O)N(CCC3=CCCCC3)C1=C[C@H](C1CCCC1)O[C@@H]2C | · | · | · | · | – | ·
N#Cc1c(-c2cccs2)cc(-c2cccs2)[nH]c1=O | – | – | – | – | – | ·
CC(=O)N1CCCc2ccc(NS(=O)(=O)c3ccccc3)cc21 | – | – | – | – | – | ·
CC(=O)NC1CCCCN(Cc2cccc(F)c2)C1=O (stereo not drawn) | · | · | · | · | – | ·
Cn1c2ccccc2c(=O)c2c(=O)n(Cc3cccc4ccccc34)cnc21 | · | · | · | · | 18.4 | 20.1
O=C(/C=C/c1ccccc1)NNC(=O)c1cccc(Cl)c1 | – | – | – | – | – | ·
CCOC(=O)Nc1nnc(CCc2ccccc2)s1 | – | – | – | – | – | ·
O=c1[nH]nc(Cc2ccc(-c3ccccc3Cl)o2)c2ccccc12 | – | – | – | – | 34 | 17
Cc1ccc(-c2nc(NC(=O)c3ccc(S(=O)(=O)N(CCC#N)CCC#N)cc3)sc2-c2ccccc2)cc1 | – | – | – | – | 26 | 18
Cc1ccc2nc(C)c3c(c2c1)OC(C(C)(Cl)Br)C3 (stereo not drawn) | – | – | – | – | – | ·
OC(c1cc(C(F)(F)F)nc2c(C(F)(F)F)cccc12)C1CCCCN1 (stereo not drawn) | – | – | – | – | – | ·
N#CCCN(CCC#N)S(=O)(=O)c1ccc(C(=O)Nc2nc(-c3ccccc3)c(C(=O)c3ccccc3)s2)cc1 | – | – | – | – | 189 | 177 | RORg counter=4.1
Cc1cc(C)cc(C(=O)OCCCN(C)C2CN(Cc3cn(Cc4ccc([N+](=O)[O-])cc4)nn3)S(=O)(=O)C2)c1 (stereo not drawn) | · | · | · | · | – | ·
COc1ccc(NC(=O)c2sc3ncn(CC(=O)N4CCN(c5ccccn5)CC4)c(=O)c3c2C)c(OC)c1 | – | – | – | – | 48 | –
NS(=O)(=O)c1ccc(Nc2ccc([N+](=O)[O-])c3nonc23)cc1 | – | – | – | – | 26.7 | –
CCC(=O)N1c2ccc(S(=O)(=O)NCc3ccccc3)cc2CC1C (stereo not drawn) | – | – | – | – | – | ·
COC(=O)c1ccc(Cn2ccc3ccc(-c4ccc5ccn(C(=O)c6ccccc6C)c5c4)cc32)cc1 | · | · | · | · | 30 | 42 | RORg counter=–
COc1ccccc1Nc1nn2c(=O)c3ccc(C(=O)N4CCCCC4)cc3nc2s1 | – | – | – | – | – | ·
SMILES | NR2E3 ag-1 | VLA-4 inh | PG9 Ab binder | NR2E3 ag-2 | Rev-erbA mod | NR1D1 mod conf | others
Cc1ccc(S(=O)(=O)N2CCC(C(=O)NCCN3CCOCC3)CC2)cc1 | · | · | – | – | – | ·
C=CCn1c(SCc2ccc(C#N)cc2)nnc1-c1ccco1 | · | · | · | · | – | ·
O=C(CN1CCN(c2nc(-c3ccccc3)cs2)CC1)Nc1ccc(Cl)cc1 | · | · | · | · | – | ·
O=C(COC(=O)c1sc2cc(F)ccc2c1Cl)Nc1ncc(Cl)cc1Cl | – | – | – | – | 64 | 37 | RORg counter=–
Clc1ccc(Nc2nc3ccccc3n3nnnc23)cc1 | – | – | – | – | 33 | 18
CCCCN(CCCC)c1nc2ccccc2nc1C(C#N)C(=O)NCCCOC (stereo not drawn) | – | – | – | – | 68.6 | –
Cc1ccc2nc(-c3cccc(Br)c3)cc(C(=O)NCC3CCCO3)c2c1 (stereo not drawn) | – | – | – | – | 24 | –
CCN(CC)S(=O)(=O)c1ccc(C(=O)NC(=S)N2CCN(c3ccccc3O)CC2)cc1 | · | · | – | – | – | ·
Nc1nc(C(F)(F)F)cc(=O)[nH]1 | – | – | – | – | – | ·
CCSc1cnn(-c2ccccc2)c(=O)c1Cl | – | – | – | – | – | ·
CCOC(=O)[C@]12CCCCC/C=C\1N(Cc1ccc(OC)cc1)C(=O)[C@H]2CC(=O)N1CCSCC1 | · | · | · | · | – | ·
CCOC(=O)C1(C(=O)OCC)Cc2c([nH]c3ccccc23)[C@]2(N1)C(=O)N(C)c1ccc(Br)cc12 | · | · | · | · | – | ·
O=C(NC(CC1=CCCCC1)c1ccccc1)C(F)(F)F (stereo not drawn) | · | · | – | · | – | ·
COc1c(C(=O)Nc2ccc(Br)cn2)ccc2ccccc12 | – | – | – | – | – | ·
COc1cccc(NC(=O)CSc2nnc3ccc(-c4ccccn4)nn23)c1 | · | · | – | – | 35 | –
CCN1C(=O)CSC1=NC12CC3CC(CC(C3)C1)C2 | – | – | – | – | 49 | 58 | RORg counter=–
O=[N+]([O-])c1ccc(Nc2ccccc2O)c2nonc12 | · | – | – | – | 31.8 | 19.6
N=C1C(c2nc3ccccc3s2)=C(O)CN1C1CCCCC1 | – | – | – | – | 20 | –
Fc1ccc(CSc2ncnc3c2oc2ccccc23)cc1 | – | – | – | – | 290 | 284 | RORg counter=–
COc1ccc(C(=O)NCCNc2nc3c(C)cccc3cc2C#N)cc1 | – | – | – | – | – | ·
O=C(COc1ccc(/C=N/NC(=O)c2cc3ccccc3o2)cc1Br)Nc1ccccc1 | – | – | – | – | 19.3 | 25.8
CCC(NC(=O)c1ccc2c(c1)c(C)c(C)n2Cc1ccc(Cl)cc1)c1ccccc1 (stereo not drawn) | · | · | · | · | – | ·
Cc1cccc2cc(C#N)c(NCCNC(=O)NC3CCCCC3)nc12 | – | – | – | – | 62 | 31 | RORg counter=–
CCC(C)(C)n1nnnc1CN1CCN(c2nc3cc(OC)ccc3cc2C#N)CC1 | – | – | – | – | 56 | –
CCOC(=O)c1sc(NC(=O)c2ccc(S(=O)(=O)N(CC)CC)cc2)nc1C | – | – | – | – | 152.3 | 93.5 | RORg counter=–
O=C(Nc1cccc(C(F)(F)F)c1)O[C@@H]1CC[C@@]23CCCN2C(=O)CCC[C@H]3C1 | · | · | · | · | – | ·
O=C(O)CSc1c2ccccc2cc2ccccc12 | – | – | – | – | 41 | 38 | RORg counter=–
O=C(Nc1ccccc1)Nc1ncc([N+](=O)[O-])s1 | · | · | – | – | 23 | –
CCOCCCNC(=O)/C(C#N)=C/c1cc(OC)c(O)c([N+](=O)[O-])c1 | – | – | – | – | – | ·
